From PubChem
HTR2A ag: mouse Htr2a agonists via beta-arrestin recruitment, primary screen, cell-based, luminescence | CHO-K1 mHTR2A beta-arrestin complementation; percent of 30 µM serotonin response | hit rate 0.66% among 360,000 | activation, % at 7.6 µM;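 active means activation above a run cutoff, the mean activation of all tested compounds plus 3 SD, cut at about 14% in these data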
AI-2 QS mod: Vibrio harveyi AI-2 quorum sensing modulators, primary screen, JMH597 strain, luminescence/OD600 ratio; Vibrio harveyi JMH597 AI-2 luminescence/OD600 ratio, 9 h; stronger effect = lower value; strain lacks LuxN and CqsS sensors; 0 = neutral-control median; activity change, % at 7.5 µM; hit rate 0.4% among 300,000; in the data active means activity change below about -75%, passing the limit was not always enough;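 further: luminescence divided by OD600 gain over 9 h not by final OD600 alone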
AHR act: AHR activators, primary screen, cell-based, luminescence, luciferase reporter, human; Aryl hydrocarbon receptor (Homo sapiens), P35869; AHR-responsive luciferase reporter cells; activation, % at 5 µM; hit rate 2.5% among 320,000; in the data active means activation above about 47%
TbMetRS inhib: T. brucei MetRS inhibitors, primary screen, biochemical, luminescence; methionyl-tRNA synthetase (Trypanosoma brucei brucei); purified T. brucei MetRS, ATP depletion, Kinase-Glo luminescence; inhibition, % at 11.9 µM; hit rate 0.4% among 360,000; AID 624268, 2012;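 active means inhibition above a per-plate cutoff of the control wells' mean inhibition plus 3 SD, cut at about 5.5% in these data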
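technique = Kinase-Glo luminescence, ATP depletion format | system = purified MetRS (methionyl-tRNA synthetase) enzyme from Trypanosoma brucei | timing = 15 min preincubation, 2 h reaction, all 25 °C | evaluation = percent inhibition versus plate control medians | dosing = single dose, 11.9 µM final nominal, 0.9% final DMSO | also added = substrates ATP, L-methionine and bulk Escherichia coli tRNA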
MsrA act: bovine MsrA enzyme activators, primary screen, biochemical, absorbance, HTS; Methionine sulfoxide reductase A (Bos taurus); purified bovine MsrA, absorbance read-out; activation, % at 10.6 µM; hit rate 0.3% among 360,000; AID 602163, 2012; in the data active means activation above about 7.5%
MsrA inhibitor: bovine MsrA enzyme inhibitors, primary screen, biochemical, absorbance, HTS. Methionine sulfoxide reductase A (Bos taurus). purified bovine MsrA, absorbance read-out. inhibition, % at 15.5 µM. hit rate 0.75% among 360,000; in the data active means inhibition above about 4.5%
OPRM1 ag: OPRM1 agonists via beta-arrestin recruitment, confirmation, counter-screen for mouse HTR2A agonist project, cell-based, luminescence, single concentration; shares compounds with HTR2A ag; U2OS OPRM1 beta-arrestin PathHunter; DMSO 0%, DAMGO 9.3 µM 100%; activation, % at 9.3 µM; hit rate 5.3% among 2,300;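 active means mean activation above the mean of DMSO-only wells plus 3 SD, cut at about 0.5% in these data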
m5-HT2A ag conf: mouse HTR2A agonists, beta-arrestin recruitment, confirmation, cell-based, luminescence, CHO-K1 PathHunter, triplicate; shares compounds with HTR2A ag; DMSO 0%, 30 µM serotonin 100%; activation, % at 7.6 µM; hit rate 19% among 2,300;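 active means mean activation across triplicates above the hit threshold derived in the original primary screen, cut at about 15% in these data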
A number is an active result. Hits are enriched below; roughly 4.4% of the tested compounds scored in any of these assays.

O=c1cc(-c2ccc(C(F)(F)F)cc2)oc2ccccc12 was read as HTR2A ag 16.1, AHR act inactive, TbMetRS inhib inactive, MsrA act inactive, MsrA inhibitor inactive, OPRM1 ag inactive and m5-HT2A ag conf inactive.
CC(=O)Cc1nsc(NC(=O)c2ccc(-c3ccc(Cl)c(C(F)(F)F)c3)o2)n1 was read as AI-2 QS mod inactive and AHR act inactive.
CCC(C)Nc1nc(-c2cccc(OC)c2O)nc2ccccc12 (centres undefined) was read as HTR2A ag 59, AI-2 QS mod inactive, AHR act inactive, TbMetRS inhib inactive, MsrA act inactive, MsrA inhibitor inactive, OPRM1 ag inactive and m5-HT2A ag conf 33.
Screening CCC(C)[C@H](NC(=O)N1CCCC1)C(=O)OC (some centres undefined) returned HTR2A ag inactive, AI-2 QS mod inactive, AHR act inactive, TbMetRS inhib inactive, MsrA act inactive and MsrA inhibitor inactive.
For CCn1c(/C=C/c2c[nH]c3ccccc23)nc2ccccc2c1=O the results were HTR2A ag inactive, AI-2 QS mod inactive, AHR act inactive, TbMetRS inhib inactive, MsrA act inactive and MsrA inhibitor inactive.
Screening COc1ccc(CCNC(=O)C(=O)NCC2CCCN2S(=O)(=O)c2ccccc2)cc1 (centres undefined) returned HTR2A ag 16, AI-2 QS mod inactive, AHR act inactive, TbMetRS inhib inactive, MsrA act inactive, MsrA inhibitor inactive, OPRM1 ag inactive and m5-HT2A ag conf inactive.
Screening CCCN(CCC)CC(=O)NCC1(c2ccccc2)CCOCC1 returned HTR2A ag 17, AI-2 QS mod inactive, AHR act inactive, TbMetRS inhib inactive, MsrA act inactive, MsrA inhibitor inactive, OPRM1 ag 0.5 and m5-HT2A ag conf inactive.
For Cc1[nH]c2ccccc2c1CC#N the results were HTR2A ag inactive, AI-2 QS mod inactive, AHR act inactive, TbMetRS inhib inactive, MsrA act inactive and MsrA inhibitor inactive.
COC(=O)Cc1nnn2c1[C@H](C)[C@@H](OC)c1ccccc1-2 was read as MsrA inhibitor inactive.
COc1cc2c(cc1OC)CN(c1ncccc1[N+](=O)[O-])CC2 was read as HTR2A ag inactive, AI-2 QS mod inactive, AHR act inactive, TbMetRS inhib inactive, MsrA act inactive and MsrA inhibitor inactive.
`C[C@H](CO)N1C[C@H](C)[C@@H](CN(C)C(=O)Nc2ccc(N3CCN(C)CC3)cc2)OCc2cn(nn2)CCCC1=O` gave MsrA inhibitor inactive.
For COc1ccccc1C(=O)N1CCC2CCNC2C1 (centres undefined) the results were MsrA inhibitor inactive.
Screening COc1ccccc1/C=C/C(=O)OCC(=O)N1c2ccccc2CC1C (centres undefined) returned HTR2A ag inactive, AHR act inactive, TbMetRS inhib inactive, MsrA act inactive and MsrA inhibitor inactive.
Screening CN([C@@H](Cc1ccc(OS(=O)(=O)c2cccc3cnccc23)cc1)C(=O)N1CCN(c2ccccc2)CC1)S(=O)(=O)c1cccc2cnccc12 returned HTR2A ag 14.9, AI-2 QS mod inactive, AHR act inactive, TbMetRS inhib inactive, MsrA act inactive, OPRM1 ag inactive and m5-HT2A ag conf inactive.
